Compound activity from PubChem BioAssay.
A selection: hits, their analogues and other compounds. The true share with any hit is near 3.4%.
CHRM1 PAM – potentiates human M1 receptor response to acetylcholine; activation, % at 3 µM; AID 588819; CHO-K1 hM1, Fluo-8 calcium fluorescence, ACh EC20; 0% = ACh EC20, 100% = maximal ACh; P11229; 360,000 compounds, 0.088% hits; in the data active = activation above about 19%, passing the limit was not always enough
M1 ag – human M1 muscarinic receptor agonism; CHO-K1 hM1, Fluo-8 calcium fluorescence, agonist mode; 0% DMSO, 100% acetylcholine EC100; activation, % at 3 µM; 360,000 compounds, 0.33% hits;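 active = activation above the run's mean compound activation plus 3 SD, cut at about 16% in these data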;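 also: peak over basal fluorescence ratio within a 140 s kinetic read after compound addition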
M1 antag – human CHRM1 antagonism; CHO-K1 hM1, Fluo-8 calcium fluorescence, ACh EC80 antagonist; inhibition, % at 3 µM; 360,000 compounds, 1.3% hits;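 active = percent inhibition above its own plate's cutoff, namely the mean of that plate's compound wells plus 3 SD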;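 also: peak over basal fluorescence ratio during 140 s after agonist addition; 0% = ACh EC80 plus DMSO and 100% = DMSO alone without agonist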
TAAR1 antag – human TAAR1 antagonism. CHO RD-HGA16 TAAR1, Fluo-8 calcium fluorescence, antagonist. inhibition, % at 3 µM. 360,000 compounds, 1.5% hits;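 active = inhibition above a per-plate cutoff, the mean inhibition of test compounds on that plate plus 3 SD, cut at about 49% in these data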;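 also: 0% = DMSO plus EC80 beta-PEA response and 100% = DMSO alone without agonist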
Target sequence (Q96RJ0 whole entry, looked up): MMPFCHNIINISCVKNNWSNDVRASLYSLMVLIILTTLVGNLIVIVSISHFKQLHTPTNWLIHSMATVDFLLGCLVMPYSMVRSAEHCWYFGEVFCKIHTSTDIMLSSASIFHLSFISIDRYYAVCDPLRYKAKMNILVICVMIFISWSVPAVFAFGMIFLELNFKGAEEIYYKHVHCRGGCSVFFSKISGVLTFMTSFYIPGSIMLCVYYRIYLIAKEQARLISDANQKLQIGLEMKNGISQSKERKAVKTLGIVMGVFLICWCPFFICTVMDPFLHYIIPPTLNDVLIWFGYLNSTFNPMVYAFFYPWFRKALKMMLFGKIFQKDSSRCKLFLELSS
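Test system: RD-HGA16 CHO cells with stable hTAAR1 and Gα16 / Probe or stimulus: EC80 β-phenethylamine stimulus / Times: seeding 17-24 h prior, 75-min 37 °C, 30-min RT dye loading / Detection: Fluo-8 calcium-sensitive fluorescence / Read-out basis: % inhibition scaled between DMSO and EC80 PEA controls / Repeats: singlicate, one well per test compound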
TAAR1 ag – agonists of human TAAR1 | Q96RJ0 | CHO RD-HGA16 TAAR1, Fluo-8 calcium fluorescence; vehicle wells 0%, saturating PEA agonist 100% | activation, % at 3 µM | 360,000 compounds, 0.99% hits | AID 624467;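 active = activation above the mean activation of all test compounds in the run plus 3 SD, cut at about 38% in these data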
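test system = CHO RD-HGA16 cells carrying human TAAR1 plus Gα16 | schedule = 17-24 h seeding, 75 min 37 °C dye, 30 min RT | compound dosing = 3 µM single concentration | control set = DMSO and PEA EC100 | replicates = n 1 | signal = Fluo-8 fluorescence, 5 s baseline then 140 s kinetic read | measure = percent activation vs PEA EC100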
Starred values were filed as active, the others as inactive; . = not tested or not shown; ! = not active in a repeat.

SMILES | CHRM1 PAM | M1 ag | M1 antag | TAAR1 antag | TAAR1 ag
CC(Cc1ccccc1)N1C(=O)c2ccccc2C1=O (stereo not given) | 2.1 | -8.2 | -12.1 | 2.3 | 1.8
CCC12CCN(CC3(O)CC3)C(Cc3ccc(O)cc31)C2(C)C (stereo not given) | . | . | . | 12.8 | 0.7
Cc1cccc(CN2CCCC(C(=O)c3cccc(OC(C)C)c3)C2)n1 (stereo not given) | -30.0 | -12.3 | 17.1 | -4.5 | 2.5
O=C(CCN1CC1)OCCOC(=O)CCN1CC1 | 4.7 | -4.9 | -11.9 | 4.6 | 0.8
COC(=O)C1=C(c2ccc(-c3ccccc3)c(F)c2)C[C@@H]2CC[C@H]1N2C(=O)NCc1cccc2ccccc12 | 1.4 | -3.8 | -1.9 | -10.9 | 6.5
O=c1c2ccccc2nc(-c2cccs2)n1-c1ccccc1 | 3.0 | -4.7 | -4.8 | -18.1 | 7.5
CCC(C)N1CCN(C(=O)Cc2ccccc2)CC1 (stereo not given) | -20.3 | -5.8 | 41.1* | -6.9 | 5.1
Cc1[nH]nc2ccc(-c3cncc(OC[C@@H](N)Cc4c[nH]c5ccccc45)c3)cc12 | -0.2 | -11.6 | 5.3 | . | .
C[C@@H]1C(=O)O[C@H]2[C@H](O)[C@]34[C@@H]5OC(=O)[C@]3(OC3OC(=O)[C@H](O)C34[C@H](C(C)(C)C)[C@@H]5O)[C@@]12O (stereo not given in full) | 3.5 | 2.4 | -19.2 | -40.4 | 20.7
Cc1cc(-c2cc(C)c(N)c(C)c2)cc(C)c1N | -5.1 | -1.4 | 3.6 | -9.4 | 0.6
CS(=O)(=O)c1ccc(C2=C(CNC(=O)c3cccs3)[C@H]3CC[C@@H](C2)N3CCOc2ccccc2)cc1 | -24.9 | -10.7 | 35.0* | 2.6 | 0.5
C#C[C@]1(O)CCC2C3C(=O)C=C4C=CCC[C@]4(C)C3CC[C@@]21C (stereo not given in full) | -6.9 | 1.4 | 0.5 | 48.6* | 14.1
Cc1ccc(C)c(NP(=O)(Oc2ccccc2)Oc2ccccc2)c1 | -10.4 | -2.4 | 35.8* | 80.0* | 8.0
COC(=O)C(O)(c1ccc(NC(=S)NC(=O)c2ccc(Cl)cc2Cl)c(C)c1)C(F)(F)F (stereo not given) | -0.6 | 10.7 | 16.2 | 71.6* | 34.2
C[C@]12CC[C@H](O)CC1=CCC1C2CC[C@]2(C)C(=O)[C@H](Br)CC12 (stereo not given in full) | -20.3 | 4.3 | 27.2 | 58.6* | 11.9
CC(=O)OC1C(=O)OCC23CCC4(C)OC4C2OC2CC(OC(=O)C=CC=CC(=O)OCCC1C)C3(C)C21CO1 (stereo not given) | -9.9 | -1.1 | 14.4 | 64.8* | 12.2
O=[N+]([O-])c1ccc(-[n+]2c(-c3ccccc3)cc(-c3ccccc3)cc2-c2ccccc2)cc1 | -19.8 | -11.2 | 35.8* | -2.9 | 7.6
CCCCn1c(=O)c(C(=O)Nc2ccccc2C)c(O)c2ccccc21 | 11.8 | -4.1 | -25.2 | . | .
Cc1[nH]c2ccc(OC(F)(F)F)cc2c1CCNCc1ccc(Cl)cc1 | 9.9 | -2.4 | 1.9 | 35.1 | 38.5*
O=c1[nH]c2ccccc2n1C1CCN(Cc2ccc(-c3nc4ccc(F)cc4nc3-c3ccccc3)cc2)CC1 | . | . | . | 34.1 | -2.2
Cc1cc(O)ccc1Cl | . | . | . | -8.0 | 0.1
Cc1ccc(S(=O)(=O)NP(=O)(Oc2ccccc2)Oc2ccccc2)cc1 | 9.7 | 1.6 | -7.5 | -11.8 | 7.0
O=C(O)C1CN2CCC1CC2 (stereo not given) | -6.3 | 25.3* | 4.1 | 7.6 | 12.6
O=C1NC(=O)N(c2ccc3c(c2)OCO3)C(=O)/C1=C\c1ccc(-c2ccccc2C(=O)O)o1 | 9.8 | 3.8 | -19.1 | -13.5 | 0.4
CCOC(=O)c1cccc(C2=C(CNC(=O)c3ccc([N+](=O)[O-])cc3)[C@H]3CC[C@@H](C2)N3Cc2ccccc2)c1 | -9.0 | -10.3 | 5.5 | -11.5 | 2.4
SMILES | CHRM1 PAM | M1 ag | M1 antag | TAAR1 antag | TAAR1 ag
CC(=O)Nc1ccc(OC(=O)N2CCCCC2)cc1 | 7.1 | -5.3 | -8.6 | -5.9 | 3.7
OC(c1ccccc1)(c1ccccc1)C1CN2CCC1CC2 (stereo not given) | -28.1 | -11.0 | 98.1* | 7.1 | 7.0
Cc1ccc(CN2C3CCCC2CC(NC(=O)Nc2cccc(F)c2)C3)cc1 (stereo not given) | -18.2 | -5.1 | 37.7* | 4.7 | 12.6
CN1C(=O)/C(=C/c2cccn2-c2ccc3ccccc3c2)C(=O)NC1=S | 0.9 | -1.8 | -34.9 | 31.9 | 5.1
CS(=O)(=O)c1ccc(C2=C(CNC(=O)c3nccs3)[C@H]3CC[C@@H](C2)N3CCOc2ccccc2)cc1 | -26.2 | -10.6 | 56.5* | 0.1 | 1.2
Oc1ccc(Cl)c(Cl)c1Cl | -22.6 | -2.0 | 24.3* | 14.1 | 5.5
NNP(=O)(CC(=O)c1ccccc1)c1ccccc1 (stereo not given) | 13.2 | 0.2 | -16.0 | -9.3 | 1.9
COc1cccc(C2CCN(C)C2)c1 (stereo not given) | -1.2 | 29.0* | -3.8 | -9.1 | 37.0
CN1CC[C@@H]2CN[C@H](c3ccccc3Br)C[C@@H]21 | . | . | . | -21.5 | 3.1
O=C1NC(=O)N(c2ccccc2F)C(=O)/C1=C/c1ccc(Sc2nc3ccccc3[nH]2)o1 | -9.1 | 17.5* | 10.4 | 56.8* | 74.3*
CCCC1(CCO)C(=O)NC(=S)NC1=O | 9.6 | -0.5 | -15.9 | -26.6 | 5.7
COC(=O)C1=C(c2cccc3c2S(=O)(=O)c2ccccc2-3)C[C@@H]2CC[C@H]1N2C(=O)N1CCc2cc(OC)c(OC)cc2C1 | -6.1 | -4.5 | 16.3 | 50.8* | 16.9
COC(=O)C(O)(c1ccc(NC(=S)NC(=O)c2ccc(Cl)cc2Cl)cc1)C(F)(F)F (stereo not given) | -10.5 | 21.4* | 21.8 | 54.3* | 47.7*
C[N+]1(C)[C@@H]2CC[C@H]1CC(OC(=O)C(c1ccccc1)c1ccccc1)C2 (stereo not given in full) | -32.0 | -7.6 | 101.5* | -1.8 | -0.5
Clc1cc(Cl)cc(CN2Cc3cc(Br)ccc3-n3nncc3C2)c1 | . | . | . | -23.5 | -1.9
Brc1ccc2c(c1)CN(CC1CCCCC1)Cc1cnnn1-2 | 9.3 | 13.6 | -12.4 | 6.9 | -2.9
COc1ccc(CC(C)NCCC(c2ccccc2)c2ccccc2)cc1 (stereo not given) | -13.5 | -5.2 | 8.4 | 42.6 | 42.5*
COc1c(C)cc(C(=O)C2CCCN(Cc3cccc(C)n3)C2)cc1C (stereo not given) | -29.9 | -11.6 | 32.9* | 1.0 | 5.3
CC12CCC(=O)C=C1C=CC1C2CCC2(C)C(O)CCC12 (stereo not given) | 11.8 | -1.0 | -21.1 | 1.8 | 5.9
COc1cccc(C(=O)C2CCCN(Cc3cccc(C)n3)C2)c1 (stereo not given) | -29.9 | -12.0 | 27.0* | 9.3 | 7.1
C[N+]1(C)[C@@H]2CC(OC(=O)[C@H](CO)c3ccccc3)C[C@H]1[C@@H]1O[C@@H]12 (stereo not given in full) | . | . | . | -18.6 | -0.1
